Measurements: ChEMBL document CHEMBL1153305, “Preparation and characterization of N-(3-pyridinyl) spirocyclic diamines as ligands for nicotinic acetylcholine receptors” (Bioorg Med Chem Lett, 2009)
Activity calls are given as the source filed them. The calls are words filed in the database; no cut-off is given here.

How the values were obtained:
Mus musculus [1] = assay: Analgesic activity in mouse at 62 umol/kg, ip; type: functional, organism-based
How it was run: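 Mouse hot plate analgesia model. The compound was given ip, with 62 μmol/kg as the highest dose tested.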

[2] = biological target: T1, Neuronal acetylcholine receptor; alpha4/beta2 (Homo sapiens, UniProt P17787+P43681); assay: Agonist activity at human recombinant alpha4beta2 nAChR expressed in human IMR32 cells assessed as calcium dynamics by FLIPR assay; type: functional, cell-based
T1 sequence (P17787 whole entry): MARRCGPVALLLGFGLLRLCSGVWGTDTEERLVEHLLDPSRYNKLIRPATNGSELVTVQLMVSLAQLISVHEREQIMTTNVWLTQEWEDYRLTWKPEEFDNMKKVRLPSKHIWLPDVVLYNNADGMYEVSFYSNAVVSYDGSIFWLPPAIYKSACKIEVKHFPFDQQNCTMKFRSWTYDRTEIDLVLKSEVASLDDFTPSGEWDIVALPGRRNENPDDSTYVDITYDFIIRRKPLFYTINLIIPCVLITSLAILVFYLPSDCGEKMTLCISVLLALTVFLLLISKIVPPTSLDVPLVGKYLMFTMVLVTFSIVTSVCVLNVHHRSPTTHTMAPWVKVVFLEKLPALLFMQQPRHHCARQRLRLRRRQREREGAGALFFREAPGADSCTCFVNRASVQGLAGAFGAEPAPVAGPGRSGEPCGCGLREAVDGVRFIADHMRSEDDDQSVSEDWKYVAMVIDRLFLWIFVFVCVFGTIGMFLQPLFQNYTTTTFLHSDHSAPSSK
T1 sequence (P43681 whole entry): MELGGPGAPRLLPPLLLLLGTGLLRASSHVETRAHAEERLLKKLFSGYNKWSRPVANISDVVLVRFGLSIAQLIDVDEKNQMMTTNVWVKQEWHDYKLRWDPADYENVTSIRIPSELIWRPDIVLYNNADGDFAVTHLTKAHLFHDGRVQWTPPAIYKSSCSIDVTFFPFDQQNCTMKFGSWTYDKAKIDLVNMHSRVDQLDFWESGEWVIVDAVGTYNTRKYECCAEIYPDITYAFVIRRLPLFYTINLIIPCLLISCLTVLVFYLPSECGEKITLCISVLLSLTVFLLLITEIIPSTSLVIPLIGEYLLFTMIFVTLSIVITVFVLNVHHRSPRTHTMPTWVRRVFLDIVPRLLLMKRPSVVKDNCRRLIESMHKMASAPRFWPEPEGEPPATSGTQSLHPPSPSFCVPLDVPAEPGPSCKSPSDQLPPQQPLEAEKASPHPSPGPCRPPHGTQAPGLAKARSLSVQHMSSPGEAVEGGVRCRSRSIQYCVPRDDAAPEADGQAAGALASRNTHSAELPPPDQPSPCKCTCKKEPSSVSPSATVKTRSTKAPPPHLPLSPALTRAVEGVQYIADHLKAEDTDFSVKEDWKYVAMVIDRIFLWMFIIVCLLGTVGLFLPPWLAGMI
How it was run: (§1)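 A cell line expressing human recombinant α4β2 nAChR. Agonism was read as intracellular Ca2+ dynamics by FLIPR. Values are averages of six replicates.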

[3] = biological target: T1, Neuronal acetylcholine receptor; alpha4/beta2; assay: Agonist activity at human recombinant alpha4beta2 nAChR expressed in human IMR32 cells assessed as calcium dynamics by FLIPR assay relative to nicotine; type: functional, cell-based; how it was run: as §1
Mus musculus [4] = assay: Decrease in body temperature in mouse at 65 umol/kg, ip; type: functional, organism-based
[5] = biological target: Neuronal acetylcholine receptor; alpha4/beta2 (Rattus norvegicus, UniProt P09483+P12390); assay: Displacement of [3H]cytisine from alpha4beta2 nAChR in rat brain membrane; type: cell membranes
Neuronal acetylcholine receptor; alpha4/beta2 (Rattus norvegicus, UniProt P09483+P12390), sequence (P09483 whole entry): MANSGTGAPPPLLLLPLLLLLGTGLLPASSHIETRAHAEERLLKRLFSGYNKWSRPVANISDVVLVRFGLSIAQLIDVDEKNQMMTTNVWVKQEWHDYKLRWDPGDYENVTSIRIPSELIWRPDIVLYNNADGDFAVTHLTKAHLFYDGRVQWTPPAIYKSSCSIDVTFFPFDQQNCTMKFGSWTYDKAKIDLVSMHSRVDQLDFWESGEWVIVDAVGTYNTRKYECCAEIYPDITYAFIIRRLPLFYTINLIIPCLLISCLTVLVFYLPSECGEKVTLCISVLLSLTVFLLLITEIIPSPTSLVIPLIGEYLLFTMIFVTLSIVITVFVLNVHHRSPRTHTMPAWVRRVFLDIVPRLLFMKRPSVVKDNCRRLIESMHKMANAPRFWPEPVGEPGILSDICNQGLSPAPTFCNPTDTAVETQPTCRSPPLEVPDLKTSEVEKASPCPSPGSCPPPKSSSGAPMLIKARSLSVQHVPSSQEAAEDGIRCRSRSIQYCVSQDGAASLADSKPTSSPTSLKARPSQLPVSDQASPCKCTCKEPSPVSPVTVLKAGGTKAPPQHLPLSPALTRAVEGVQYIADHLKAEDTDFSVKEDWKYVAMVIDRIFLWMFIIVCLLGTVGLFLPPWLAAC
Neuronal acetylcholine receptor; alpha4/beta2 (Rattus norvegicus, UniProt P09483+P12390), sequence (P12390 whole entry): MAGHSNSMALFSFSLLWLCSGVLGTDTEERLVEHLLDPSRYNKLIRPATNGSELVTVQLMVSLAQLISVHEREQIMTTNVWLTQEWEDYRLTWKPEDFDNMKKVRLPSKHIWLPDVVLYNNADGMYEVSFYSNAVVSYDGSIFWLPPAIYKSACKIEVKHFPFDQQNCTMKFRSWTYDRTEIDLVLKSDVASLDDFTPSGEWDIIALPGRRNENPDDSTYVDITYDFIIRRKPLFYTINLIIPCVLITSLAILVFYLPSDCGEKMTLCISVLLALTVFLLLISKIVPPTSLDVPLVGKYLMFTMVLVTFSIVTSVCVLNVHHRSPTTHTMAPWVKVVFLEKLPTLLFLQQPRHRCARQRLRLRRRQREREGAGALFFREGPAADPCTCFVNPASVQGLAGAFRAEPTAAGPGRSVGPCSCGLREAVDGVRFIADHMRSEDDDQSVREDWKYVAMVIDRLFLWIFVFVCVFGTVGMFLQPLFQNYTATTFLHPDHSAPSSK

[6] = biological target: T2, Neuronal acetylcholine receptor; alpha3/beta4 (Homo sapiens, UniProt P30926+P32297); assay: Agonist activity at human […] nAChR expressed in human IMR32 cells assessed as calcium dynamics by FLIPR assay relative to nicotine; type: functional, cell-based; settings: IMR-32
T2 sequence (P30926 whole entry): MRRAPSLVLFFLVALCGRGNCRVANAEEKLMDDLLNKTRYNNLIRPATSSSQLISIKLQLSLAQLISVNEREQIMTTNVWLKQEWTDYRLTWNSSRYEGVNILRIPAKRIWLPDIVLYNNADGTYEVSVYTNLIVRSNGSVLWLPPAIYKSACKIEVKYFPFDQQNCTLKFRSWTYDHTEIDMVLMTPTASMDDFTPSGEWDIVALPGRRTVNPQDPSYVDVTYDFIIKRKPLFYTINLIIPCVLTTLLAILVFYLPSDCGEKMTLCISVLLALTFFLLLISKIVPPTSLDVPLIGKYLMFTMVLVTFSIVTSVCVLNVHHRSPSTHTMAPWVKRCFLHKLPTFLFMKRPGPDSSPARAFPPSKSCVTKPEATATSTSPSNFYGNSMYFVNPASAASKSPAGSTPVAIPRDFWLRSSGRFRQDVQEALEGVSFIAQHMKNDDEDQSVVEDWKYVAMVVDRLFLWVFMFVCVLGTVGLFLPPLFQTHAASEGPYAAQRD
T2 sequence (P32297 whole entry): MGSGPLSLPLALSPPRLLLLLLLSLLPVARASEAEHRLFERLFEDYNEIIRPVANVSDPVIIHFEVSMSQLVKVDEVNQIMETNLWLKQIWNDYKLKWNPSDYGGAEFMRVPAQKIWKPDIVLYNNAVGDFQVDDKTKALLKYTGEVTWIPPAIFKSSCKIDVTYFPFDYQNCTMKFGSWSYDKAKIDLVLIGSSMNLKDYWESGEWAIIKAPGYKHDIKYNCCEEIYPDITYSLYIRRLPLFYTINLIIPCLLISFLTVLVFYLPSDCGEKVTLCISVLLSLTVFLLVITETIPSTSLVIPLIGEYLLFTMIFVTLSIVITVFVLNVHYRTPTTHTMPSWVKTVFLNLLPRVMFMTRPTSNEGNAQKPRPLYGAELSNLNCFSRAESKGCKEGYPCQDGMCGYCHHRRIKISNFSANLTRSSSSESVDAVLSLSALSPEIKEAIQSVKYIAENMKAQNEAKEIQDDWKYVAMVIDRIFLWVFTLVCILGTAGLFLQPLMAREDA
How it was run: (§2)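 Endogenous α3β4* nAChR in the human neuroblastoma line IMR-32. Agonism was measured as intracellular Ca2+ dynamics by FLIPR, testing up to 100 μM. Values are averages of six replicates.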

[7] = biological target: T2, Neuronal acetylcholine receptor; alpha3/beta4; assay: Agonist activity at human […] nAChR expressed in human IMR32 cells assessed as calcium dynamics by FLIPR assay; type: functional, cell-based, IMR-32; how it was run: as §2
Mus musculus [8] = assay: Analgesic activity in mouse assessed hypolocomotion at 65 umol/kg, ip; type: functional, organism-based
Mus musculus [9] = assay: Toxicity in mouse assessed as behavioral effect at 65 mg/kg, ip; type: organism-based; design: dose 65 mg/kg, route intraperitoneal; settings: in vivo

Compound | Activity (Mus musculus [1]) | EC50 [2] [µM] | Activity [3] [%] | Activity (Mus musculus [4]) | Ki [5] [nM] | Activity [6] [%] | EC50 [7] [µM] | Activity (Mus musculus [8]) | Activity (Mus musculus [9])
Clc1ccc(N2CCC3(CCN3)C2)cn1 (stereo not drawn) | Active | 2.5 | 48 | Active | 21 | 23 | 6.9 | Active | 
Clc1ccc(OC[C@H]2CCN2)cn1 [TEBANICLINE] |  | 0.02 | 115 |  | 0.048 | 169 | 0.19 |  | 
c1cncc(N2CCC3(CCNC3)C2)c1 (stereo not drawn) |  | > 100 | 4 |  | 74 | 10 | > 100 |  | 
c1cncc(N2CC3CC2CN3)c1 (stereo not drawn) |  |  |  |  |  | 108 | 6.4 |  | 
Clc1ccc(N2CCC3(CCNC3)C2)cn1 (stereo not drawn) |  | > 100 | 9 |  | 240 | 2 | > 100 |  | 
c1cncc(N2CCC3(CCCN3)C2)c1 (stereo not drawn) [TC-2216] |  | > 100 | 20 |  | 33 | 15 | > 100 |  | 
Clc1ccc(N2CCC3(CCCN3)C2)cn1 (stereo not drawn) |  | > 100 | 6 |  | 48 | 8 | > 100 |  | 
c1cncc(N2CC3CNC3C2)c1 (stereo not drawn) |  | 1.6 | 122 |  | 1.2 | 90 | 6.1 |  | 
Clc1ccc(C2CC3CCC2N3)cn1 (stereo not drawn) |  |  | 154 |  |  | 132 |  |  | 
c1cncc(N2CCC3(CCN3)C2)c1 (stereo not drawn) |  | 25 | 44 |  | 11 | 4 | > 100 |  | Non-toxic
